# Measurements: ChEMBL document CHEMBL4017517, “Small Molecule Inhibitors Simultaneously Targeting Cancer Metabolism and Epigenetics: Discovery of Novel Nicotinamide Phosphoribosyltransferase (NAMPT) and Histone Deacetylase (HDAC) Dual Inhibitors” (J Med Chem, 2017)
# Activity calls are given as the source filed them. The rule behind the calls is not given here.
# Legend:
# MDA-MB-231 = test: cells; type: functional, cell-based; conditions: Homo sapiens, MDA-MB-231, 72 h
# HepG2 = test: cells; type: functional, cell-based; conditions: Homo sapiens, HepG2, 72 h
# [1] = target: Nicotinamide phosphoribosyltransferase (Homo sapiens, UniProt P43490); test: Inhibition of human recombinant NAMPT using NAM as substrate preincubated for 5 mins followed by substrate addition measured after 15 mins by fluorescence assay
# HCT-116 [2] = test: cells; type: functional, cell-based; conditions: Homo sapiens, HCT-116, 72 h
# Histone deacetylase 1 = Histone deacetylase 1 (Homo sapiens, UniProt Q13547); test: Inhibition of human recombinant HDAC1 (1 to 482 residues) expressed in Baculovirus using Ac-Leu-Gly-Lys(Ac)-AMC as substrate preincubated for 5 mins followed by substrate addition measured after 30 mins by fluorescence assay
# HCT-116 [3] = test: Induction of apoptosis in human HCT116 cells assessed as late apoptotic cells at 5 uM after 72 hrs by Annexin V-FITC/propidium iodide staining-based flow cytometric analysis (reference value: 3.33%); type: functional
# Outline: (§1)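 HCT116 cells seeded at 5×10^5 cells/mL in six-well plates, treated at 5 μM for 72 h alongside vehicle. Cells trypsinized, washed twice in cold PBS, and resuspended in 1× binding buffer. Stained with annexin V-FITC 15 min at room temperature, then PI 15 min in dark, then flow cytometry.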
# HCT-116 [4] = test: Induction of apoptosis in human HCT116 cells assessed as necrotic cells at 5 uM after 72 hrs by Annexin V-FITC/propidium iodide staining-based flow cytometric analysis (reference value: 1.25%); type: functional
# Outline: as §1
# HCT-116 [5] = test: Induction of apoptosis in human HCT116 cells assessed as early apoptotic cells at 5 uM after 72 hrs by Annexin V-FITC/propidium iodide staining-based flow cytometric analysis (reference value: 7.82%); type: functional
# Outline: as §1
# HCT-116 [6] = test: Antitumor activity against human HCT116 cells xenografted in BALB/C nude mouse assessed as tumor growth inhibition at 25 mg/kg, po administered as single dose for 14 consecutive days measured after 30 to 33 days post implantation; type: functional, organism-based
# Outline: (§2)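 Male BALB/C nude mice (18–20 g) bearing subcutaneous HCT116 right-axilla tumors; treatment started at about 100–300 mm³. Five mice per treatment, eight controls. Dosed po 25 mg/kg/day for 14 consecutive days as suspension in 0.5% carboxymethyl cellulose; controls got vehicle. Tumor volume (1/2 × length × width²) and body weight recorded every 3 days. Sacrifice day 30–33 post-implant.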
# Mus musculus = test: Toxicity in BALB/C nude mouse xenografted with human HCT116 cells assessed as change in body weight at 25 mg/kg, po administered as single dose for 14 consecutive days measured during compound dosing; type: organism-based; conditions: in vivo
# Outline: as §2
# [7] = Cmax in BALB/C nude mouse at 25 mg/kg, po; type: ADME, organism-based; design: dose 25 mg/kg, route oral; conditions: in vivo
# Outline: (§3)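 Mice given a single oral dose of 25 mg/kg. Plasma pharmacokinetics sampled to obtain terminal half-life and Cmax.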
# [8] = Terminal half life in BALB/C nude mouse at 25 mg/kg, po; type: ADME, organism-based; conditions: in vivo, read-out: beta t1/2 (converted)
# Outline: as §3
# HCT-116 [9] = test: Antitumor activity against human HCT116 cells xenografted in BALB/C nude mouse assessed as tumor growth inhibition at 15 mg/kg, ip bid administered for 21 consecutive days measured after 30 to 33 days post implantation relative to control; type: functional; conditions: HCT-116, ip, read-out: TGI
# Outline: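 HCT116 cells implanted subcutaneously in right axilla of male BALB/C nude mice (18–20 g). Dosing began at tumor volume about 100–300 mm³; five mice per treatment, eight controls. Given ip bid for 21 consecutive days in 0.1% Tween 80 in normal saline, with vehicle controls. Caliper volume TV = 1/2 × a × b² measured every 3 days. Mice sacrificed day 30–33 post-implant; TGI calculated at end of treatment.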
# Chain of Histone deacetylase 1 (Q13547 whole entry, the tested form may be a part): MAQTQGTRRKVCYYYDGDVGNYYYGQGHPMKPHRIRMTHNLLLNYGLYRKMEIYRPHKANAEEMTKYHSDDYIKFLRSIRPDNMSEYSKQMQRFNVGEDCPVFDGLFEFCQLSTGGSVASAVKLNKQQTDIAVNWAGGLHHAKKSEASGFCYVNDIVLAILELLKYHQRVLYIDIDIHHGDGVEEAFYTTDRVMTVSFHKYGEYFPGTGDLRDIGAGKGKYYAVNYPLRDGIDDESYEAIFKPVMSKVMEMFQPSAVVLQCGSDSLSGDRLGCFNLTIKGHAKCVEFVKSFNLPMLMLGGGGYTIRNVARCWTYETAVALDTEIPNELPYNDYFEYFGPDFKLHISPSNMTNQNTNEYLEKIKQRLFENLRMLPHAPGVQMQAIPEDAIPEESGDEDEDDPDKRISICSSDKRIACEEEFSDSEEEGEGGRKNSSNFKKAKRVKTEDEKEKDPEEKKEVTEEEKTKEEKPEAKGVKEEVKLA
# Chain of Nicotinamide phosphoribosyltransferase (P43490 whole entry): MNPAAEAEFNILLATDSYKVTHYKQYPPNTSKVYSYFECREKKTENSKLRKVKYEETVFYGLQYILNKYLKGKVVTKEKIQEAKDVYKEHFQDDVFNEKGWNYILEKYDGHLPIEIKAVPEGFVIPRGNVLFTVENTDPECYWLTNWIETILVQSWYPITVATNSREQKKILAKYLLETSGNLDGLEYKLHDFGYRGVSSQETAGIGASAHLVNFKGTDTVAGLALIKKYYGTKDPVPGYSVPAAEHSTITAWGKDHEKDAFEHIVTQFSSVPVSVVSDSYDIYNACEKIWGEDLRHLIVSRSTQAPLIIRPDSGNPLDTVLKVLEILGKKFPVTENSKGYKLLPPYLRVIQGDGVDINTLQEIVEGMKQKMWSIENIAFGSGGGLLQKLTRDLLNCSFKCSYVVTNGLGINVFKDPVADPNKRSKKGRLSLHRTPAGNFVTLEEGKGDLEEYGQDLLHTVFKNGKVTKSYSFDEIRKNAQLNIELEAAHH
IC50 (MDA-MB-231),IC50 (HepG2),IC50 [1],IC50 (HCT-116 [2]),IC50 (Histone deacetylase 1),Cmax [7],half-life [8],SMILES,Activity (HCT-116 [3]),Activity (HCT-116 [4]),Activity (HCT-116 [5]),TGI (HCT-116 [6]),Activity (Mus musculus),inhibition in vivo at 15 mg/kg (HCT-116 [9])
> 100 µM,3.3 µM,> 2 µM,2.8 µM,0.22 µM,,,Nc1cccc(CNC(=S)Nc2ccc(C(=O)Nc3ccccc3N)cc2)c1,,,,,,
63 µM,11 µM,> 2 µM,11 µM,0.26 µM,,,Cc1ccc(CNC(=S)Nc2ccc(C(=O)Nc3ccccc3N)cc2)cn1,,,,,,
54 µM,3.4 µM,> 2 µM,7.4 µM,0.093 µM,,,Nc1ccccc1NC(=O)c1ccc(CNC(=O)c2ccc3cncn3c2)cc1,,,,,,
> 100 µM,3.1 µM,> 2 µM,7.3 µM,0.33 µM,,,Nc1ccc(CNC(=O)Nc2ccc(C(=O)Nc3ccccc3N)cc2)cn1,,,,,,
46 µM,5.5 µM,> 2 µM,1.8 µM,0.087 µM,,,Nc1ccccc1NC(=O)c1ccc(CNC(=O)c2ccn3ccnc3c2)cc1,,,,,,
40 µM,0.38 µM,> 2 µM,3 µM,0.083 µM,,,Nc1ccccc1NC(=O)c1ccc(CNC(=O)c2cc3cnccc3s2)cc1,,,,,,
13 µM,0.56 µM,> 2 µM,2.4 µM,0.67 µM,,,Nc1ccccc1NC(=O)c1ccc(NC(=O)/C(Cl)=C(\Cl)c2cccnc2)cc1,,,,,,
41 µM,4.7 µM,> 2 µM,3.3 µM,0.071 µM,,,Nc1ccccc1NC(=O)c1ccc(CNC(=O)c2cc3ccncc3[nH]2)cc1,,,,,,
,5.3 µM,,41 µM,> 10 µM,,,O=S(=O)(c1ccc(NC(=S)NCc2cccnc2)cc1)N1CCCCC1,11.4%,1.62%,29.11%,,,
,4.2 µM,0.116 to 0.12 µM,1 µM,1.6 µM,2300 nM,1.8 h,Nc1ccccc1NC(=O)c1ccc(NC(=S)NCc2cccnc2)cc1,,,,Active,Non-Toxic,
> 100 µM,5.1 µM,0.55 µM,9.4 µM,0.22 µM,,,Nc1ccccc1NC(=O)c1ccc(NC(=O)NCc2cccnc2)cc1,,,,,,
> 100 µM,100 µM,> 2 µM,100 µM,3.3 µM,,,CC(C)(C)OC(=O)Nc1ccc(CNC(=O)Nc2ccc(C(=O)Nc3ccccc3N)cc2)cn1,,,,,,
> 100 µM,5.1 µM,> 2 µM,8.4 µM,0.1 µM,,,Nc1ccccc1NC(=O)c1ccc(NC(=S)NCc2ccc3c(c2)OCO3)cc1,,,,,,
91 µM,13 µM,> 2 µM,14 µM,0.28 µM,,,Nc1ccccc1NC(=O)c1ccc(NC(=O)NCc2ccc(F)nc2)cc1,,,,,,
> 100 µM,6.1 µM,> 2 µM,10 µM,0.033 µM,,,Nc1ccccc1NC(=O)c1ccc(CNC(=O)c2cc3cccnc3[nH]2)cc1,,,,,,
74 µM,2.9 µM,> 2 µM,5.9 µM,0.17 µM,,,Nc1ccccc1NC(=O)c1ccc(NC(=S)NCc2cccc(F)c2)cc1,,,,,,
42 µM,19 µM,> 2 µM,6.1 µM,0.25 µM,,,Nc1ccccc1NC(=O)c1ccc(NC(=S)NCc2ccc(Cl)nc2)cc1,,,,,,

IC50 (MDA-MB-231),IC50 (HepG2),IC50 [1],IC50 (HCT-116 [2]),IC50 (Histone deacetylase 1),Cmax [7],half-life [8],SMILES,Activity (HCT-116 [3]),Activity (HCT-116 [4]),Activity (HCT-116 [5]),TGI (HCT-116 [6]),Activity (Mus musculus),inhibition in vivo at 15 mg/kg (HCT-116 [9])
81 µM,5.2 µM,> 2 µM,10 µM,0.37 µM,,,Nc1ccccc1NC(=O)c1ccc(NC(=S)NCc2ccc(F)nc2)cc1,,,,,,
> 100 µM,8.1 µM,0.018 µM,> 100 µM,0.041 µM,,,Nc1ccccc1NC(=O)c1ccc(Cn2cc(-c3ccc(NC(=O)NCc4cccnc4)cc3)nn2)cc1,,,,,,
92 µM,2.6 µM,> 2 µM,5.9 µM,0.18 µM,,,Nc1ccccc1NC(=O)c1ccc(NC(=S)NCc2cccc(Cl)c2)cc1,,,,,,
34 µM,2.4 µM,> 2 µM,5.2 µM,0.021 µM,,,Nc1ccccc1NC(=O)c1ccc(NC(=O)NCc2ccc(Cl)nc2)cc1,,,,,,
85 µM,13 µM,> 2 µM,15 µM,0.44 µM,,,Nc1ccccc1NC(=O)c1ccc(NC(=S)NCc2cncc(F)c2)cc1,,,,,,
> 100 µM,5.4 µM,> 2 µM,6.3 µM,0.3 µM,,,Nc1ccccc1NC(=O)c1ccc(NC(=S)NCc2ccccc2F)cc1,,,,,,
> 100 µM,14 µM,> 2 µM,27 µM,0.2 µM,,,Nc1ccc(CNC(=S)Nc2ccc(C(=O)Nc3ccccc3N)cc2)cn1,,,,,,
> 100 µM,31 µM,> 2 µM,22 µM,0.046 µM,,,Nc1ccccc1NC(=O)c1ccc(NC(=S)NCc2nc3ccccc3[nH]2)cc1,,,,,,
> 100 µM,2.7 µM,0.23 µM,48 µM,0.62 µM,,,Nc1ccccc1NC(=O)c1ccc(NC(=O)/C=C/c2cccnc2)cc1,,,,,,
39 µM,7.5 µM,> 2 µM,9.2 µM,0.35 µM,,,Nc1ccccc1NC(=O)c1ccc(NC(=S)NCc2cncc(Br)c2)cc1,,,,,,
98 µM,23 µM,> 2 µM,18 µM,0.24 µM,,,Nc1ccccc1NC(=O)c1ccc(CNC(=O)c2ccc3cn[nH]c3c2)cc1,,,,,,
48 µM,1.7 µM,> 2 µM,4 µM,0.084 µM,,,Nc1ccccc1NC(=O)c1ccc(CNC(=O)c2cc3cnccc3[nH]2)cc1,,,,,,
> 100 µM,8.8 µM,> 2 µM,15 µM,0.3 µM,,,Nc1ccccc1NC(=O)c1ccc(NC(=S)NCc2ccc(F)cc2)cc1,,,,,,
1.3 µM,0.89 µM,,1.6 µM,,,,O=C(/C=C/c1cccnc1)NCCCCC1CCN(C(=O)c2ccccc2)CC1 [DAPORINAD],,,,,,39%
41 µM,3.2 µM,0.19 µM,5.5 µM,0.18 µM,,,Nc1ccccc1NC(=O)c1ccc(CCn2cc(-c3cccnc3)nn2)cc1,,,,,,
,10 µM,> 2 µM,10 µM,,,,CC(=O)Nc1ccc(C(=O)Nc2ccccc2N)cc1 [TACEDINALINE],20.75%,3.71%,10.81%,,,
